# Assay results as given in ChEMBL document CHEMBL3588823, “Design, synthesis and biological evaluation of novel 5-oxo-2-thioxoimidazolidine derivatives as potent androgen receptor antagonists” (Eur J Med Chem, 2015).
# pIC50, pKi: −log10 of the molar value.
# Experiments:
# LNCaP = assay: Antiproliferative activity against human LNCAP cells after 3 days; assay type: functional, cell-based; conditions: for pIC50: Homo sapiens, LNCaP, 72 h, read-out: IC50; for IC50: lncap
# How it was run: (§1)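 LNCaP cells seeded at 10,000 per well in RPMI 1640 with 10% charcoal-stripped serum and 1% AAS, then held 3 days at 37 °C. Medium was then replaced with serial compound dilutions, either without DHT (agonism mode) or with DHT (antagonism mode).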
# Androgen receptor [1] = molecular target: T1, Androgen receptor (Homo sapiens, UniProt P10275); assay: Antagonist activity at androgen receptor (unknown origin)
# T1 sequence (P10275 whole entry): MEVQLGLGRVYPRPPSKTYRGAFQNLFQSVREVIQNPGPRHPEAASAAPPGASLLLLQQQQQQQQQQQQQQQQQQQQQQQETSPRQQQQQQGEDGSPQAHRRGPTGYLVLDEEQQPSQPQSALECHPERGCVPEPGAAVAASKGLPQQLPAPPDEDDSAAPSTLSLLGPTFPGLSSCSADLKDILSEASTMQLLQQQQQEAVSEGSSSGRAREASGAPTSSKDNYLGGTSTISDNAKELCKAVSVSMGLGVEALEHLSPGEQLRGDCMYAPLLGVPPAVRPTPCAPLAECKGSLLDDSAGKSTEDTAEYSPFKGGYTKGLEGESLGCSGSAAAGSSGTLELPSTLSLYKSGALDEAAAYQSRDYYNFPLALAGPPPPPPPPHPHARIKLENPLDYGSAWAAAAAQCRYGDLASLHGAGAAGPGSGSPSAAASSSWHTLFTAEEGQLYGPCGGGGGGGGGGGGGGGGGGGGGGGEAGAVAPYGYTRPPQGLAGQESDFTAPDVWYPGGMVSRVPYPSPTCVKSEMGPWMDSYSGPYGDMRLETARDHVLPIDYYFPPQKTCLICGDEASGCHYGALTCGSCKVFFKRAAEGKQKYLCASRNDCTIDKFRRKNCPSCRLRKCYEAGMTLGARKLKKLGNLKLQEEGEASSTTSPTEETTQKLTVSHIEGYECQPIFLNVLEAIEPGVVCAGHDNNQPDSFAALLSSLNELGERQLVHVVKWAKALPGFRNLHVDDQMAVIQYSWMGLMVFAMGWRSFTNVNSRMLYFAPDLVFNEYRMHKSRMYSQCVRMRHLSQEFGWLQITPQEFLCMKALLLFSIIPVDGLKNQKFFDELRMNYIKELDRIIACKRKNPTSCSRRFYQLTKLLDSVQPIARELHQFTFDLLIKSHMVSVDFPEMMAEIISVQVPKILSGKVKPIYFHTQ
# Androgen receptor [2] = molecular target: T1, Androgen receptor; assay: Partial agonist activity at androgen receptor (unknown origin); how it was run: as §1
# Rattus norvegicus [3] = assay: (§2) Clearance in rat at 5 mg/kg, po; assay type: ADME, organism-based; conditions: in vivo
# How it was run: (§3)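 Rats (n = 3) were given a single 5 mg/kg oral dose in 0.5% HPMC. Blood was taken into EDTA tubes at 15 and 30 min and 1, 2, 4, 8 and 24 h. Plasma was obtained by centrifugation and proteins were precipitated with acetonitrile. Bioavailability was calculated against a 1 mg/kg iv dose.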
# Rattus norvegicus [4] = assay: Volume of distribution in rat at 5 mg/kg, po; assay type: ADME, organism-based; conditions: in vivo; how it was run: as §3
# [5] = MRT (INF) in rat at 5 mg/kg, po; assay type: ADME, organism-based; conditions: in vivo; how it was run: as §3
# [6] = MRT (last) in rat at 5 mg/kg, po; assay type: ADME, organism-based; conditions: in vivo; how it was run: as §3
# [7] = Tmax in rat at 1 mg/kg, iv; assay type: ADME, organism-based; conditions: in vivo
# How it was run: (§4)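 Rats (n = 3) were given a single 1 mg/kg iv dose in 20% hydroxypropyl-β-cyclodextrin. Blood was taken into EDTA tubes at 5, 15 and 30 min and 1, 2, 4, 8 and 24 h. Plasma was obtained by centrifugation and proteins were precipitated with acetonitrile before analysis.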
# Rattus norvegicus [8] = assay: (§5) Half life in rat at 5 mg/kg, po; assay type: ADME, organism-based; conditions: in vivo; how it was run: as §3
# [9] = AUC (0 to infinity) in rat at 1 mg/kg, iv; assay type: ADME, organism-based; design: dose 1 mg/kg, route intravenous, time infinity; conditions: in vivo
# How it was run: (§6)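 Rats (n = 3) given a single 1 mg/kg iv dose in 20% HP-b-CD. Blood was drawn into EDTA tubes at 5, 15 and 30 min and at 1, 2, 4, 8 and 24 h. Plasma was separated by centrifugation, mixed with acetonitrile:H2O (1:1 v/v) and protein-precipitated with acetonitrile.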
# [10] = Tmax in rat at 5 mg/kg, po; assay type: ADME, organism-based; conditions: in vivo; how it was run: as §3
# [11] = Half life in rat at 1 mg/kg, iv; assay type: ADME, organism-based; conditions: in vivo; how it was run: as §4
# [12] = AUC (0 to time) in rat at 5 mg/kg, po; assay type: ADME, organism-based; conditions: in vivo
# How it was run: (§7)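 Rats (n = 3) received a single 5 mg/kg oral dose in 0.5% HPMC. EDTA blood samples were taken at 15 and 30 min and at 1, 2, 4, 8 and 24 h. Plasma was obtained by centrifugation, mixed with acetonitrile:H2O (1:1 v/v) and precipitated with acetonitrile.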
# [13] = AUC (0 to time) in rat at 1 mg/kg, iv; assay type: ADME, organism-based; conditions: in vivo; how it was run: as §6
# [14] = Cmax in rat at 5 mg/kg, po; assay type: ADME, organism-based; design: dose 5 mg/kg, route oral; conditions: in vivo; how it was run: as §3
# [15] = AUC (0 to infinity) in rat at 5 mg/kg, po; assay type: ADME, organism-based; design: dose 5 mg/kg, route oral, time infinity; conditions: in vivo; how it was run: as §7
# [16] = Clearance in rat at 1 mg/kg, iv; assay type: ADME, organism-based; conditions: in vivo; how it was run: as §4
# [17] = Cmax in rat at 1 mg/kg, iv; assay type: ADME, organism-based; design: dose 1 mg/kg, route intravenous; conditions: in vivo; how it was run: as §4
# [18] = Volume of distribution at steady state in rat at 1 mg/kg, iv; assay type: ADME, organism-based; conditions: in vivo, read-out: Vdss; how it was run: as §4
# Rattus norvegicus [19] = assay: Volume of distribution at steady state in rat at 5 mg/kg, po; assay type: ADME, organism-based; conditions: in vivo; how it was run: as §3
# [20] = Oral bioavailability in rat at 5 mg/kg; assay type: ADME, organism-based; conditions: in vivo; how it was run: as §3
# [21] = MRT (INF) in rat at 1 mg/kg, iv; assay type: ADME, organism-based; conditions: in vivo; how it was run: as §4
# [22] = MRT (last) in rat at 1 mg/kg, iv; assay type: ADME, organism-based; conditions: in vivo; how it was run: as §4
# [23] = Volume of distribution in rat at 1 mg/kg, iv; assay type: ADME, organism-based; conditions: in vivo; how it was run: as §4
# [24] = as §2; assay type: ADME, organism-based; conditions: in vivo; how it was run: as §3
# [25] = as §5; assay type: ADME, organism-based; conditions: in vivo; how it was run: as §3
compound,measurement,setting,value
CNC(=O)c1ccc(N2C(=S)N(c3ccc(C#N)c(C(F)(F)F)c3)C(=O)[C@]2(C)COC)cc1F,pIC50,LNCaP,5.50
same,pKi,Androgen receptor [1],6.10
CCOC(=O)CC1(C)C(=O)N(c2ccc(C#N)c(C(F)(F)F)c2)C(=S)N1c1ccc(C(=O)NC)c(F)c1 (racemic),pIC50,LNCaP,5.86
same,pKi,Androgen receptor [1],6.63
CNC(=O)c1ccc(N2C(=S)N(c3ccc(C#N)c(C(F)(F)F)c3)C(=O)C23CN(C(c2ccccc2)c2ccccc2)C3)cc1F,IC50,LNCaP,Not Active
same,Ki,Androgen receptor [1],Not Active
CC(O)(CS(=O)(=O)c1ccc(F)cc1)C(=O)Nc1ccc(C#N)c(C(F)(F)F)c1 (stereo not drawn) [BICALUTAMIDE],pIC50,LNCaP,6.14
CNC(=O)c1ccc(N2C(=S)N(c3ccc(C#N)c(C(F)(F)F)c3)C(=O)C2(C)COCc2ccccc2)cc1F (racemic),pIC50,LNCaP,5.64
same,pKi,Androgen receptor [1],6.29
CNC(=O)c1ccc(N2C(=S)N(c3ccc(C#N)c(C(F)(F)F)c3)C(=O)C2C)cc1F (racemic),pKi,Androgen receptor [2],6.59
same,pIC50,LNCaP,6.02
N#Cc1ccc(N2C(=O)[C@]3(CCOC3)N(c3ccc(C(N)=O)c(F)c3)C2=S)cc1C(F)(F)F,CL,Rattus norvegicus [3],60 mL/min/kg
same,Vd,Rattus norvegicus [4],9.4 L/kg
same,MRT inf,[5],3.7 h
same,MRT last,[6],3.1 h
same,Tmax,[7],4.98 min
same,t1/2,Rattus norvegicus [8],1.8 h
same,AUC(0-inf),[9],303 ng·h/mL
same,Tmax,[10],2 h
same,half-life,[11],1.5 h
same,pIC50,LNCaP,7.15
same,AUC,[12],1280 ng·h/mL
same,AUC,[13],295 ng·h/mL
same,Cmax,[14],261 ng/mL
same,AUC(0-inf),[15],1390 ng·h/mL
same,clearance,[16],55 mL/min/kg
same,Cmax,[17],185 ng/mL
same,pKi,Androgen receptor [1],7.85
same,Vd,[18],6.1 L/kg
same,Vdss,Rattus norvegicus [19],22.3 L/kg
same,bioavailability,[20],87%
same,MRT inf,[21],1.8 h
same,MRT last,[22],1.6 h
same,Vd,[23],7 L/kg
CNC(=O)c1ccc(N2C(=S)N(c3ccc(C#N)c(C(F)(F)F)c3)C(=O)C23CCN(C)CC3)cc1F,pIC50,LNCaP,< 5.00
CNC(=O)c1ccc(N2C(=S)N(c3ccc(C#N)c(C(F)(F)F)c3)C(=O)C23CCOC3)cc1F (racemic),pIC50,LNCaP,6.71
same,pKi,Androgen receptor [1],7.47
CNC(=O)c1ccc(N2CC(=O)N(c3ccc(C#N)c(C(F)(F)F)c3)C2=S)cc1F,pIC50,LNCaP,< 5.00
N#Cc1ccc(N2C(=O)[C@]3(CCOC3)N(c3ccc(C(=O)O)c(F)c3)C2=S)cc1C(F)(F)F,CL/F,[24],117 mL/min/kg
same,Vd,Rattus norvegicus [4],38.4 L/kg
same,MRT inf,[5],4.2 h
same,MRT last,[6],3.5 h
same,Tmax,[7],4.98 min
same,half-life,[25],4 h
same,AUC(0-inf),[9],509 ng·h/mL
same,Tmax,[10],0.42 h
same,half-life,[11],3.3 h
same,IC50,LNCaP,Not Active
same,AUC,[12],716 ng·h/mL
same,AUC,[13],497 ng·h/mL
same,Cmax,[14],231 ng/mL
same,AUC(0-inf),[15],743 ng·h/mL
same,clearance,[16],33.3 mL/min/kg
same,Cmax,[17],1180 ng/mL
same,Ki,Androgen receptor [1],Not Active
same,bioavailability,[20],29%
same,MRT inf,[21],0.8 h
same,MRT last,[22],0.5 h
same,Vd,[23],8 L/kg
CNC(=O)c1ccc(N2C(=S)N(c3ccc(C#N)c(C(F)(F)F)c3)C(=O)C2(C)CC(=O)O)cc1F (racemic),IC50,LNCaP,Not Active
same,Ki,Androgen receptor [1],Not Active
CNC(=O)c1ccc(N2C(=S)N(c3ccc(C#N)c(C(F)(F)F)c3)C(=O)C2(C)CO)cc1F (stereo not drawn),pKi,Androgen receptor [2],7.36
same,pIC50,LNCaP,6.67
